Results reported in the M2OR odorant receptor database.
Where a chain is given by its changes, count along the chain named.

The compounds below were run against T1, OR5K1 (Homo sapiens) (UniProt Q8NHB7). Details: stereoisomer not certain.
T1 sequence (whole entry): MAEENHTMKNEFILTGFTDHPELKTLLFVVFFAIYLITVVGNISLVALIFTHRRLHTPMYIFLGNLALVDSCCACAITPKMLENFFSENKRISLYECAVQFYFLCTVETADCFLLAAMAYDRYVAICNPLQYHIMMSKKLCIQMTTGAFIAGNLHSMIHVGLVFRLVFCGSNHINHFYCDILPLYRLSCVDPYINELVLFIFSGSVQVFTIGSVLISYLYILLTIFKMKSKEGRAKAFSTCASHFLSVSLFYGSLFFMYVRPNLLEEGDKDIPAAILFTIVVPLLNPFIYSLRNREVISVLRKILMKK
Procedure, shortened: (§1)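 Assay methods differ from source to source, frequently being transient luciferase assays in mammalian cell lines. For each receptor–molecule pair, the label responsive (active) applies when the original authors judged the measured signal statistically different from baseline, and non-responsive (inactive) applies otherwise.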

Odorant receptor agonist call, active:
CCc1nccnc1C(C)=O, CCc1ncc(C)nc1CC, Cc1cnc(C)c(C)n1, Cc1cncc(C)n1, Cc1nccnc1C, CC1=NC(C)C(C)S1 (stereo not given), C=Cc1cnccn1, CC(=O)c1nccnc1C, COc1cnccn1, CCc1nccnc1CC

Odorant receptor agonist call, inactive:
CCCC(S)CCOC(C)=O (stereo not given), CCCCCCC=CCCC=O, CCCCC(S)C(C)CO (stereo not given), CCCCCC(S)C(C)CO (stereo not given), CC(CO)CS (stereo not given), CCC1OC(C)=C(O)C1=O (stereo not given)

These compounds were tested against T2, OR5K2 (Homo sapiens) (UniProt Q8NHB8). Details: stereoisomer not certain.
T2 sequence (whole entry): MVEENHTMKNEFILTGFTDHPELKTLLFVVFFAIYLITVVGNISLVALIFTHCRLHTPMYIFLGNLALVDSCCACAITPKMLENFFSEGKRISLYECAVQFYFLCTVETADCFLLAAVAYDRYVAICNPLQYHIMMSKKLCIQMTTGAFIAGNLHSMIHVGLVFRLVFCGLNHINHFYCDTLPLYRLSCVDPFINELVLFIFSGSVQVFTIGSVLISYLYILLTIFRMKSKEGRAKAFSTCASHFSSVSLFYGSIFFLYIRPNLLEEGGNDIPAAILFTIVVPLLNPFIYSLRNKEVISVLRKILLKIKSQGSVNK
Procedure, shortened: as §1

Odorant receptor agonist call, inactive:
CC1CCc2nccnc21 (stereo not given), CC(=O)c1c(C)c([N+](=O)[O-])c(C(C)(C)C)c([N+](=O)[O-])c1C, COc1nccnc1C(C)C, CCc1nccnc1OC, CCC(C)c1nccnc1OC (stereo not given), Cc1cnccn1, CCC(S)C(C)CO (stereo not given), CCc1nccnc1C, Cc1cnc(C)cn1, CC1=C(O)C(=O)C(C)O1 (stereo not given), CC1CCCCCCCCCCCCC(=O)C1 (stereo not given), CC1=C(O)C(=O)OC1C (stereo not given), CCCCCC(=O)C(C)C(C)=O (stereo not given), CC(=O)c1cnccn1, CCC1OC(=O)C(O)=C1C (stereo not given), CCc1nccnc1C(C)=O, CCCC(S)CCOC(C)=O (stereo not given), CCc1ncc(C)nc1CC, CCCCCCC=CCCC=O, CCCCC(S)C(C)CO (stereo not given), Cc1cnc(C)c(C)n1, Cc1cncc(C)n1, Cc1nccnc1C, CCCCCC(S)C(C)CO (stereo not given), CC1=NC(C)C(C)S1 (stereo not given), C=Cc1cnccn1, CC(=O)c1nccnc1C, COc1cnccn1, CC(CO)CS (stereo not given), CCC1OC(C)=C(O)C1=O (stereo not given), CCc1nccnc1CC

What follows are compounds tested on T3, OR5K2 L197M. Details: stereoisomer not certain.
T3 sequence (whole entry): T2 sequence (whole entry) with L197M
Procedure, shortened: as §1

Odorant receptor agonist call, inactive:
CC1=C(O)C(=O)C(C)O1 (stereo not given), CC1=C(O)C(=O)OC1C (stereo not given), CCC1OC(=O)C(O)=C1C (stereo not given), CCCC(S)CCOC(C)=O (stereo not given), CCCCCCC=CCCC=O, Cc1cnc(C)c(C)n1, CC1=NC(C)C(C)S1 (stereo not given), CCC1OC(C)=C(O)C1=O (stereo not given)
